Source: ChEMBL document CHEMBL2069243, “Synthesis and SAR of pyridothiazole substituted pyrimidine derived HCV replication inhibitors” (Bioorg Med Chem Lett, 2012)

Experiments:
[1] = Cytotoxicity against human hepatoma cells assessed as decrease in GADPH RNA level after 3 days by Rt-PCR analysis; type: cell-based
[2] = system: Hepatitis C virus; experiment: Antiviral activity against Hepatitis C virus 1b con1 infected in human hepatoma cells assessed as decrease in replicon RNA level after 3 days by RT-PCR analysis; type: functional, organism-based, Hepacivirus hominis; conditions: genotype 1b Con1, 72 h
Method in brief: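 Con1 genotype 1b replicon cells were seeded at 5000 cells/well one day before treatment. Compound in DMSO was added (final 0.5% DMSO, 10% FBS) as 10 serial twofold dilutions in triplicate. Cells were harvested 3 days after dosing. Replicon RNA was quantified by real-time RT-PCR (Taqman), normalized to GAPDH RNA, and EC50 was calculated.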

[3] = Drug uptake in rat liver at 10 mg/kg, po at 6 hrs; type: ADME, organism-based; set-up: dose 10 mg/kg, route oral; conditions: read-out: Drug uptake
Method in brief: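 Rats were dosed orally at 10 mpk in 0.4% methylcellulose, n=2. Animals were sacrificed at 6 h, and liver was harvested and processed to measure compound concentration (liver C6 h).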

[4] = Cytotoxicity against human hepatoma cells after 3 days by MTS assay; type: cell-based
Method in brief: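 MTS cell proliferation assay on replicon cells handled as in the replicon activity assay (seeded one day before, 0.5% DMSO, 10% FBS, serial dilutions), read 3 days after dosing. CC50 is the concentration giving 50% inhibition relative to vehicle-treated cells.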

[5] = AUC (0 to 6 hrs) in rat at 10 mg/kg, po; type: ADME, organism-based; set-up: time < 6 hr, dose 10 mg/kg, route oral; conditions: plasma
Method in brief: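 Rats were dosed orally at 10 mpk in 0.4% methylcellulose, n=2 per compound. Plasma was sampled at 8 time points up to 6 h, and exposure was reported as AUC0-6 h.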

[6] = Cytotoxicity against human hepatoma cells assessed as inhibition of [14C]thymidine incorporation after 3 days by TopCount analysis; type: cell-based
Method in brief: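 Replicon cells were seeded in scintillating microplates one day before treatment. Compound dilutions in triplicate were added with [methyl-14C]-thymidine (final 0.5 uCi/mL) and incubated 3 days. Incorporated label was counted by scintillation proximity. DNA CC50 is the concentration giving 50% inhibition of thymidine incorporation versus vehicle-treated cells.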

Row | EC50 [2] [µM] | concentration at 6 h [3] [ng/g] | AUC(0-t) at 6 h [5] [µM·h] | Structure (SMILES) | CC50 at 72 h [1] [µM] | CC50 at 72 h [4] [µM] | CC50 at 72 h [6] [µM]
1 | 0.02 | 1260 | 0.8 | CCCc1nccc2sc(-c3c(C)nc(N[C@H](C)c4ccc(OC(F)(F)F)cc4)nc3N[C@@H]3C[C@H](CO)[C@@H](O)[C@H]3O)nc12 | 13 | 13 | 
2 | 0.026 | 8500 | 3.2 | Cc1nc(N[C@H](C)c2ccc(OC(F)(F)F)cc2)nc(N[C@@H]2C[C@H](CO)[C@@H](O)[C@H]2O)c1-c1nc2c(C(C)C)nccc2s1 | 11 | 10 | 
3 | 0.026 | 4400 | 3.2 | Cc1nc(N[C@H](C)c2ccc(OC(F)(F)F)cc2)nc(N[C@@H]2C[C@H](CO)[C@@H](O)[C@H]2O)c1-c1nc2c(CC(C)(C)C)nccc2s1 | 10 | 13 | 
4 | 0.016 | 4900 | 3.3 | Cc1nc(N[C@H](C)c2ccc(OC(F)(F)F)cc2)nc(N[C@@H]2C[C@H](CO)[C@@H](O)[C@H]2O)c1-c1nc2c(C3CCC3)nccc2s1 | 5 | 5 | 
5 | 0.059 |  |  | COC(=O)CCc1nccc2sc(-c3c(C)nc(N[C@H](C)c4ccc(OC(F)(F)F)cc4)nc3N[C@@H]3C[C@H](CO)[C@@H](O)[C@H]3O)nc12 | 23 | 14 | 
6 | 0.034 | 16 | 0.4 | Cc1nc(N[C@H](C)c2ccc(OC(F)(F)F)cc2)nc(N[C@@H]2C[C@H](CO)[C@@H](O)[C@H]2O)c1-c1nc2c(CCC#N)nccc2s1 | 12 | 12 | 
7 | 0.037 |  |  | Cc1nc(N[C@H](C)c2ccc(OC(F)(F)F)cc2)nc(N[C@@H]2C[C@H](CO)[C@@H](O)[C@H]2O)c1-c1nc2c(N)nccc2s1 | 25 | > 25 | 
8 | 0.038 |  |  | Cc1cc2sc(-c3c(C)nc(N[C@H](C)c4ccc(OC(F)(F)F)cc4)nc3N[C@@H]3C[C@H](CO)[C@@H](O)[C@H]3O)nc2cn1 | 25 | > 25 | 
9 | 0.043 | 9800 | 5.6 | Cc1cc2sc(-c3c(C)nc(N[C@H](C)c4ccc(OC(F)(F)F)cc4)nc3N[C@@H]3C[C@H](CO)[C@@H](O)[C@H]3O)nc2c(C)n1 | 20 | 12 | 
10 | 0.264 | 257 | 25 | CCc1nc(C)cc2sc(-c3c(C)nc(N[C@H](C)c4ccc(OC(F)(F)F)cc4)nc3N[C@@H]3C[C@H](CO)[C@@H](O)[C@H]3O)nc12 | 23 | 24 | 
11 | 0.703 |  |  | Cc1cc2sc(-c3c(C)nc(N[C@H](C)c4ccc(OC(F)(F)F)cc4)nc3N[C@@H]3C[C@H](CO)[C@@H](O)[C@H]3O)nc2c(C2CC2)n1 | 21 | 24 | 
12 | 0.069 |  |  | CCc1cc2sc(-c3c(C)nc(N[C@H](C)c4ccc(OC(F)(F)F)cc4)nc3N[C@@H]3C[C@H](CO)[C@@H](O)[C@H]3O)nc2c(CC)n1 | 12 | 13 | 
13 | 0.052 |  | 0.3 | CNc1nc(C)c(-c2nc3cnccc3s2)c(N[C@@H]2C[C@H](CO)[C@@H](O)[C@H]2O)n1 | 14 | 20 | 
14 | 0.557 | 1400 | 7.5 | Cc1nc(N(C)C)nc(N[C@@H]2C[C@H](CO)[C@@H](O)[C@H]2O)c1-c1nc2cnccc2s1 | 25 | > 25 | 
15 | 0.016 |  |  | Cc1nc(NCC(F)(F)F)nc(N[C@@H]2C[C@H](CO)[C@@H](O)[C@H]2O)c1-c1nc2cnccc2s1 | 25 | > 25 | 
16 | 0.124 |  |  | Cc1nc(N)nc(N[C@@H]2C[C@H](CO)[C@@H](O)[C@H]2O)c1-c1nc2cnccc2s1 | 25 | 18 | 
17 | 0.008 | 192 | 0.4 | Cc1nc(NCC2CC2)nc(N[C@@H]2C[C@H](CO)[C@@H](O)[C@H]2O)c1-c1nc2cnccc2s1 | 3 | 5 | 
18 | 0.009 | 368 | 0.2 | CCOCCNc1nc(C)c(-c2nc3cnccc3s2)c(N[C@@H]2C[C@H](CO)[C@@H](O)[C@H]2O)n1 | 25 | 16 | 
19 | 0.125 | 276 | 1.4 | Cc1nc(NC2CC2)nc(N[C@@H]2C[C@H](CO)[C@@H](O)[C@H]2O)c1-c1nc2cnccc2s1 | 25 | 19 | 

Row | EC50 [2] [µM] | concentration at 6 h [3] [ng/g] | AUC(0-t) at 6 h [5] [µM·h] | Structure (SMILES) | CC50 at 72 h [1] [µM] | CC50 at 72 h [4] [µM] | CC50 at 72 h [6] [µM]
20 | 1.68 |  |  | Cc1nc(NCC2CCN(C)CC2)nc(N[C@@H]2C[C@H](CO)[C@@H](O)[C@H]2O)c1-c1nc2cnccc2s1 | 25 | > 25 | 
21 | 0.168 | 29 | 0.2 | Cc1nc(Nc2ccccc2)nc(N[C@@H]2C[C@H](CO)[C@@H](O)[C@H]2O)c1-c1nc2cnccc2s1 | 25 | > 25 | 
22 | 0.003 |  |  | Cc1nc(NCc2ccccc2)nc(N[C@@H]2C[C@H](CO)[C@@H](O)[C@H]2O)c1-c1nc2cnccc2s1 | 25 | 14 | 
23 | 0.001 |  |  | Cc1nc(NCc2c(F)cccc2F)nc(N[C@@H]2C[C@H](CO)[C@@H](O)[C@H]2O)c1-c1nc2cnccc2s1 | 4 | 10 | 
24 | 0.003 |  |  | Cc1nc(NCc2ccc(OC(F)(F)F)cc2)nc(N[C@@H]2C[C@H](CO)[C@@H](O)[C@H]2O)c1-c1nc2cnccc2s1 | 25 | 25 | 
25 | 0.012 | 100 | 0.1 | COc1cc(CCNc2nc(C)c(-c3nc4cnccc4s3)c(N[C@@H]3C[C@H](CO)[C@@H](O)[C@H]3O)n2)cc(OC)c1 | 25 | 19 | 
26 | 0.301 | 100 | 0.2 | Cc1nc(N(C)Cc2ccccc2)nc(N[C@@H]2C[C@H](CO)[C@@H](O)[C@H]2O)c1-c1nc2cnccc2s1 | 25 | > 25 | 
27 | 0.007 | 104 | 0.2 | Cc1nc(N[C@H](C)c2ccccc2)nc(N[C@@H]2C[C@H](CO)[C@@H](O)[C@H]2O)c1-c1nc2cnccc2s1 | 25 | > 25 | 
28 | 0.222 | 77 | 0.1 | Cc1nc(N[C@@H](C)c2ccccc2)nc(N[C@@H]2C[C@H](CO)[C@@H](O)[C@H]2O)c1-c1nc2cnccc2s1 | 25 | > 25 | 
29 | 6.2 |  |  | Cc1nc(NC(C)(C)c2ccccc2)nc(N[C@@H]2C[C@H](CO)[C@@H](O)[C@H]2O)c1-c1nc2cnccc2s1 | 25 | > 25 | 
30 | 3.17 |  |  | Cc1ccc(C2(Nc3nc(C)c(-c4nc5cnccc5s4)c(N[C@@H]4C[C@H](CO)[C@@H](O)[C@H]4O)n3)CC2)cc1 | 25 | > 25 | 
31 | 0.114 | 116 | 0.1 | Cc1ccc([C@@H](C)Nc2nc(C)c(-c3nc4cnccc4s3)c(N[C@@H]3C[C@H](CO)[C@@H](O)[C@H]3O)n2)cc1 | 25 | > 25 | 
32 | 0.222 |  |  | Cc1nc(N[C@H](C)c2ccc(F)cc2)nc(N[C@@H]2C[C@H](CO)[C@@H](O)[C@H]2O)c1-c1nc2cnccc2s1 | 25 | 25 | 
33 | 0.017 |  |  | Cc1nc(N[C@H](C)c2ccc(-c3cnn(C)c3)cc2)nc(N[C@@H]2C[C@H](CO)[C@@H](O)[C@H]2O)c1-c1nc2cnccc2s1 | 25 | 25 | 
34 | 0.037 | 17 | 0.1 | COc1cc(OC)cc([C@@H](C)Nc2nc(C)c(-c3nc4cnccc4s3)c(N[C@@H]3C[C@H](CO)[C@@H](O)[C@H]3O)n2)c1 | 25 | 25 | 
35 | 0.017 | 506 | 0.5 | Cc1nc(N[C@H](C)c2ccccc2OC(F)(F)F)nc(N[C@@H]2C[C@H](CO)[C@@H](O)[C@H]2O)c1-c1nc2cnccc2s1 | 24 | 23 | 
36 | 0.016 | 1800 | 1.6 | Cc1nc(N[C@H](C)c2ccc(OC(F)(F)F)cc2)nc(N[C@@H]2C[C@H](CO)[C@@H](O)[C@H]2O)c1-c1nc2cnccc2s1 | 25 | > 25 | 6
37 | 0.02 | 6000 | 5.8 | CCc1nccc2sc(-c3c(C)nc(N[C@H](C)c4ccc(OC(F)(F)F)cc4)nc3N[C@@H]3C[C@H](CO)[C@@H](O)[C@H]3O)nc12 | 7 | 7 | 
